Drawing on ChEMBL document CHEMBL1129251 (J Med Chem, 1996), this text covers Ki and IC50 for two compounds.

Test [1] concerns the target T1, Adrenergic receptor alpha-2 (Rattus norvegicus, UniProt P22086+P19328+P22909).
T1 sequence (P22086 whole entry): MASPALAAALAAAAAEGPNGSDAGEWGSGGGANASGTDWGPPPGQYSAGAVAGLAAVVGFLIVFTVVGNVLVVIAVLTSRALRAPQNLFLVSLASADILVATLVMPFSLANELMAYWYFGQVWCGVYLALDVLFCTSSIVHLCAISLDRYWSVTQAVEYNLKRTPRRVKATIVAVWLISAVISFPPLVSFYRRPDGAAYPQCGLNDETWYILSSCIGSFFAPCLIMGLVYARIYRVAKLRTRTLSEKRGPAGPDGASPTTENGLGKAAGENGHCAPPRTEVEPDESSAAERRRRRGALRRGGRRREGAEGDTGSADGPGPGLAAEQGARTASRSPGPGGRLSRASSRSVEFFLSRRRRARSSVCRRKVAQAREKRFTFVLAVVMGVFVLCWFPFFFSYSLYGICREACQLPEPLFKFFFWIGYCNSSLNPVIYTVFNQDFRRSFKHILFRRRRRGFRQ
T1 sequence (P19328 whole entry): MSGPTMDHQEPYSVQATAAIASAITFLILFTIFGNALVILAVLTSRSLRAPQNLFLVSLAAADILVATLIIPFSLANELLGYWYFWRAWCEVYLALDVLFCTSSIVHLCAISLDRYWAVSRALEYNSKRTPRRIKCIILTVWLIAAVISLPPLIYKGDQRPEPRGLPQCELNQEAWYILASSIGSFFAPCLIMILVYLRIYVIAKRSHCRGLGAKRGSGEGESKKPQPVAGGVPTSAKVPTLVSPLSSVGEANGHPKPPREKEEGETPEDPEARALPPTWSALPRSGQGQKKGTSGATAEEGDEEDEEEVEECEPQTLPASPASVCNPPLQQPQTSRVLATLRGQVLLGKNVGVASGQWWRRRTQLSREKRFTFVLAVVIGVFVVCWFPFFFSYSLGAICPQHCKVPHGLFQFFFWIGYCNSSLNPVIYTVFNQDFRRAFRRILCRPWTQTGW
T1 sequence (P22909 whole entry): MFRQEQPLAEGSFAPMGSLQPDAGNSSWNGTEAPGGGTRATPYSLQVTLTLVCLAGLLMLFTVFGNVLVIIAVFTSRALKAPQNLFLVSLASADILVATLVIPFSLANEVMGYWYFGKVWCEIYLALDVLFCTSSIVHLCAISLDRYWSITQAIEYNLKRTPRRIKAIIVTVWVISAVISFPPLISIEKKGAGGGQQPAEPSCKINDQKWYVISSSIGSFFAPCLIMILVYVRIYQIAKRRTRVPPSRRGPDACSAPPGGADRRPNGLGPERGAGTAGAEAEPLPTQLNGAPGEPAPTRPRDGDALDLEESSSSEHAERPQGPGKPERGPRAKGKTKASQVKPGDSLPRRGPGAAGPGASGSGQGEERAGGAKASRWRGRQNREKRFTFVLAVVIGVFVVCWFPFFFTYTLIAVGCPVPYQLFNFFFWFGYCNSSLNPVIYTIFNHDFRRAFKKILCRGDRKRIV
As to the kind of experiment: Alpha-2 adrenergic receptor binding affinity was tested against membrane preparations of rat brain. An outline of the steps:
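Rat frontal cortex membranes at about 500 µg/mL protein, labelled with [3H]rauwolscine in Tris buffer pH 7.4 containing 10 mM EDTA. Nonspecific binding set by 10 µM phentolamine. 30 °C for 30 min, then filtration and scintillation counting, in triplicate.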

The target of test [2] is T2, Adrenergic receptor alpha-2 (Homo sapiens, UniProt P08913+P18825+P18089).
T2 sequence (P08913 whole entry): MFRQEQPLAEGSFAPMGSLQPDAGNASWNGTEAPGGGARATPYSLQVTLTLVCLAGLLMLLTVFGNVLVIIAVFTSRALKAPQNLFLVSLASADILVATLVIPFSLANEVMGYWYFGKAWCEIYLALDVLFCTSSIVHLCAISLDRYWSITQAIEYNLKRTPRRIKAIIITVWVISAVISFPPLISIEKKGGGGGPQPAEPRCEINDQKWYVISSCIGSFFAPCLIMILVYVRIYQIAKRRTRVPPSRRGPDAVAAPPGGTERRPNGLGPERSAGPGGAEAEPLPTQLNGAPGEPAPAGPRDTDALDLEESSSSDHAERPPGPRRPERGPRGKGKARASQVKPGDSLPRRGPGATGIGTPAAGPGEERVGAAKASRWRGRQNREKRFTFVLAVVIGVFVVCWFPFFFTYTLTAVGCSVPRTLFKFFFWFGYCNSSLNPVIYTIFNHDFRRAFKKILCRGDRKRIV
T2 sequence (P18825 whole entry): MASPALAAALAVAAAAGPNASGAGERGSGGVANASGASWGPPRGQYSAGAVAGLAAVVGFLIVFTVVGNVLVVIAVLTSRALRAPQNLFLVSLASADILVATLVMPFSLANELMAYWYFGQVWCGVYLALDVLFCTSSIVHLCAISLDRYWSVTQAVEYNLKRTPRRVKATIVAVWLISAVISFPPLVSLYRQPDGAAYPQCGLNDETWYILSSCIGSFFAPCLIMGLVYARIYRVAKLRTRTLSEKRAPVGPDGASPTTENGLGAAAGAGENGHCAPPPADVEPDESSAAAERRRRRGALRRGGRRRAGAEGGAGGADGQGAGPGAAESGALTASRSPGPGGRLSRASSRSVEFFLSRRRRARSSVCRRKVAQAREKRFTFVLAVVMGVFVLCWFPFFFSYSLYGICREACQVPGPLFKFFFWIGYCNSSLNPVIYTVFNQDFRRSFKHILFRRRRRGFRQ
T2 sequence (P18089 whole entry): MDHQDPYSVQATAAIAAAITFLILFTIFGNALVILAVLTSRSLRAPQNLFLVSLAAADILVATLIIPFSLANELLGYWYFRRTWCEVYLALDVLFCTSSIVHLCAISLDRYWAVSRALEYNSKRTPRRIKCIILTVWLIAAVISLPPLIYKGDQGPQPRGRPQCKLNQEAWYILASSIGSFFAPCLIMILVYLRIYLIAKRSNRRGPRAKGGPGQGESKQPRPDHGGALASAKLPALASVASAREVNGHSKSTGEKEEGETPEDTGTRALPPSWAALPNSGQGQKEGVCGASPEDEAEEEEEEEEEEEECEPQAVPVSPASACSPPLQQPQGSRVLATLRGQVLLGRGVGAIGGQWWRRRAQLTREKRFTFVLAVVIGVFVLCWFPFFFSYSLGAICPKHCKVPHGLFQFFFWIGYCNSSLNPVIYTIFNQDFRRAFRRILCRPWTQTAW
Description: Antagonistic activity against Alpha-2 adrenergic receptor in human blood platelets. The test is classed as functional, tissue-based. In outline:
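Human platelet-rich plasma pretreated with 1 mM aspirin. Inhibitor at various concentrations added 1 min before epinephrine (30-100 µM). Primary-wave aggregation measured; IC50 is the molar 50% inhibitory concentration.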

Consider `c1ccc2c3c(ccc2c1)CCCC3c1c[nH]cn1` (configuration not stated), for which the Ki (as a rule, a measure of affinity in units of concentration, obtained from inhibition or displacement) in test [1] was 1449 nM.
Take `CC(c1c[nH]cn1)c1cccc2ccccc12` (configuration not stated): the IC50 – broadly, the point on the concentration scale where inhibition reaches its midpoint – in test [2] was determined as 4.3 µM.
